Laboratory results published in ChEMBL document CHEMBL4138085, “Design, synthesis and antimicrobial evaluation of novel benzimidazole-incorporated sulfonamide analogues” (Eur J Med Chem, 2017).
≈ marks a conversion by molar mass, not a printed value.

How the values were obtained:
[1] = test system: Staphylococcus aureus; test: Antibacterial activity against Staphylococcus aureus ATCC 25923 after 24 hrs by NCCLS two fold broth microdilution method; type: functional; conditions: ATCC 25923, 24 h
In short: (§1)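 Two-fold serial broth microdilution in 96-well plates following NCCLS. Compounds were dissolved in DMSO as stocks, then diluted in Mueller–Hinton broth to final concentrations of 0.5–512 µg/mL. Plates were inoculated and incubated at 37 °C for 24 h, with growth read visually and spectrophotometrically. MIC was taken as the lowest concentration giving complete growth inhibition. Run in triplicate, with a DMSO-plus-inoculum solvent control.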

[2] = test system: Candida albicans; test: Antifungal activity against Candida albicans ATCC 76615 after 24 hrs by NCCLS two fold broth microdilution method; type: functional; conditions: ATCC 76615, 24 h
In short: (§2)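 Two-fold serial microdilution following NCCLS. A spore suspension in sterile distilled water was prepared from one-day-old cultures grown on Sabouraud agar and adjusted to a final 1–5 × 10^3 spores/mL. DMSO stocks were diluted in RPMI 1640 to eleven concentrations (0.5–512 µg/mL), inoculated and held at 35 °C for 24 h. Growth was read visually and spectrophotometrically, MIC was the lowest concentration with complete inhibition, and runs were in triplicate.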

[3] = test system: Salmonella typhi; test: Antibacterial activity against Bacillus typhi after 24 hrs by NCCLS two fold broth microdilution method; type: functional, Salmonella enterica subsp. enterica serovar Typhi; conditions: Salmonella enterica
In short: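 Two-fold serial broth microdilution per NCCLS. DMSO stocks diluted in Mueller–Hinton broth to 512, 256, 128, 64, 32, 16, 8, 4, 2, 1, 0.5 µg/mL. Chloromycin and norfloxacin as reference drugs; DMSO with inoculum, no drug, as solvent control. Incubation 37 °C for 24 h. Growth read visually and spectrophotometrically. MIC is the lowest concentration completely inhibiting growth; triplicate.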

[4] = test system: Micrococcus luteus; test: Antibacterial activity against Micrococcus luteus ATCC 4698 after 24 hrs by NCCLS two fold broth microdilution method; type: functional; conditions: NCTC 2665, 24 h; in short: as §1
[5] = test system: Staphylococcus aureus; test: Antibacterial activity against methicillin-resistant Staphylococcus aureus N315 after 24 hrs by NCCLS two fold broth microdilution method; type: functional; conditions: N315, 24 h
In short: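 Two-fold serial broth microdilution per NCCLS. Chloromycin and norfloxacin as reference drugs; DMSO with inoculum, no drug, as solvent control. Incubation 37 °C for 24 h. Growth read visually and spectrophotometrically. MIC is the lowest concentration completely inhibiting growth; triplicate.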

[6] = test system: Pichia norvegensis; test: Antifungal activity against Candida mycoderma after 24 hrs by NCCLS two fold broth microdilution method; type: functional
[7] = test system: Escherichia coli; test: Antibacterial activity against Escherichia coli ATCC 8099 after 24 hrs by NCCLS two fold broth microdilution method; type: functional; conditions: ATCC 8099, 24 h
In short: as §1, with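 “NCCLS.” for “NCCLS. Compounds were dissolved in DMSO as stocks, then diluted in Mueller–Hinton broth to final concentrations of 0.5–512 µg/mL.”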

[8] = test system: Cyberlindnera jadinii; test: Antifungal activity against Candida utilis after 24 hrs by NCCLS two fold broth microdilution method; type: functional; conditions: Williopsis jadinii; in short: as §2
[9] = test system: Saccharomyces cerevisiae; test: Antifungal activity against Saccharomyces cerevisiae after 24 hrs by NCCLS two fold broth microdilution method; type: functional; in short: as §2
[10] = test system: Pseudomonas aeruginosa; test: Antibacterial activity against Pseudomonas aeruginosa ATCC 27853 after 24 hrs by NCCLS two fold broth microdilution method; type: functional; conditions: ATCC 27853, 24 h
In short: as §1, with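 “NCCLS.” for “NCCLS. Compounds were dissolved in DMSO as stocks, then diluted in Mueller–Hinton broth to final concentrations of 0.5–512 µg/mL.”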

[11] = test system: Aspergillus flavus; test: Antifungal activity against Aspergillus flavus after 24 hrs by NCCLS two fold broth microdilution method; type: functional; in short: as §2
[12] = test system: Bacillus subtilis; test: Antibacterial activity against Bacillus subtilis ATCC 21216 after 24 hrs by NCCLS two fold broth microdilution method; type: functional; conditions: ATCC 21216, 24 h; in short: as §1
[13] = test system: Bacillus; test: Antibacterial activity against Bacillus proteus ATCC 13315 after 24 hrs by NCCLS two fold broth microdilution method; type: functional; conditions: ATCC 13315, 24 h; in short: as §1

SMILES	MIC [1]	MIC [2]	MIC [3]	MIC [4]	MIC [5]	MIC [6]	MIC [7]	MIC [8]	MIC [9]	MIC [10]	MIC [11]	MIC [12]	MIC [13]
CCn1c(CS(=O)(=O)c2ccc(N)cc2)nc2ccccc21	64 µg/mL (≈ 203 µM)	256 µg/mL (≈ 812 µM)	128 µg/mL (≈ 406 µM)	128 µg/mL (≈ 406 µM)	128 µg/mL (≈ 406 µM)	512 µg/mL (≈ 1620 µM)	64 µg/mL (≈ 203 µM)	64 µg/mL (≈ 203 µM)	512 µg/mL (≈ 1620 µM)	64 µg/mL (≈ 203 µM)	32 µg/mL (≈ 101 µM)	64 µg/mL (≈ 203 µM)	64 µg/mL (≈ 203 µM)
CCCCCCCCCCn1c(CS(=O)(=O)c2ccc(N)cc2)nc2ccccc21	512 µg/mL (≈ 1200 µM)	512 µg/mL (≈ 1200 µM)	512 µg/mL (≈ 1200 µM)	512 µg/mL (≈ 1200 µM)	512 µg/mL (≈ 1200 µM)	512 µg/mL (≈ 1200 µM)	512 µg/mL (≈ 1200 µM)	8 µg/mL (≈ 18.7 µM)	512 µg/mL (≈ 1200 µM)	512 µg/mL (≈ 1200 µM)	512 µg/mL (≈ 1200 µM)	512 µg/mL (≈ 1200 µM)	512 µg/mL (≈ 1200 µM)
CCCCCCCCCCCCCCCCCCn1c(CS(=O)(=O)c2ccc(N)cc2)nc2ccccc21	512 µg/mL (≈ 948 µM)	512 µg/mL (≈ 948 µM)	512 µg/mL (≈ 948 µM)	256 µg/mL (≈ 474 µM)	512 µg/mL (≈ 948 µM)	64 µg/mL (≈ 119 µM)	512 µg/mL (≈ 948 µM)	512 µg/mL (≈ 948 µM)	64 µg/mL (≈ 119 µM)	512 µg/mL (≈ 948 µM)	512 µg/mL (≈ 948 µM)	512 µg/mL (≈ 948 µM)	512 µg/mL (≈ 948 µM)
Nc1ccc(S(=O)(=O)Cc2nc3ccccc3n2Cc2ccc(Cl)c(Cl)c2)cc1	512 µg/mL (≈ 1150 µM)	64 µg/mL (≈ 143 µM)	64 µg/mL (≈ 143 µM)	256 µg/mL (≈ 574 µM)	128 µg/mL (≈ 287 µM)	512 µg/mL (≈ 1150 µM)	512 µg/mL (≈ 1150 µM)	256 µg/mL (≈ 574 µM)	256 µg/mL (≈ 574 µM)	512 µg/mL (≈ 1150 µM)	512 µg/mL (≈ 1150 µM)	512 µg/mL (≈ 1150 µM)	512 µg/mL (≈ 1150 µM)
O=C(N[C@H](CO)[C@H](O)c1ccc([N+](=O)[O-])cc1)C(Cl)Cl [CHLORAMPHENICOL]	8 µg/mL (≈ 24.8 µM)		32 µg/mL (≈ 99 µM)	8 µg/mL (≈ 24.8 µM)								32 µg/mL (≈ 99 µM)	32 µg/mL (≈ 99 µM)
CCCCCCCCCCCCn1c(CS(=O)(=O)c2ccc(N)cc2)nc2ccccc21	512 µg/mL (≈ 1120 µM)	512 µg/mL (≈ 1120 µM)	512 µg/mL (≈ 1120 µM)	256 µg/mL (≈ 562 µM)	512 µg/mL (≈ 1120 µM)	512 µg/mL (≈ 1120 µM)	512 µg/mL (≈ 1120 µM)	512 µg/mL (≈ 1120 µM)	256 µg/mL (≈ 562 µM)	512 µg/mL (≈ 1120 µM)	512 µg/mL (≈ 1120 µM)	512 µg/mL (≈ 1120 µM)	512 µg/mL (≈ 1120 µM)
CCCCCn1c(CS(=O)(=O)c2ccc(N)cc2)nc2ccccc21	512 µg/mL (≈ 1430 µM)	512 µg/mL (≈ 1430 µM)	512 µg/mL (≈ 1430 µM)	256 µg/mL (≈ 716 µM)	512 µg/mL (≈ 1430 µM)	512 µg/mL (≈ 1430 µM)	512 µg/mL (≈ 1430 µM)	512 µg/mL (≈ 1430 µM)	128 µg/mL (≈ 358 µM)	512 µg/mL (≈ 1430 µM)	256 µg/mL (≈ 716 µM)	512 µg/mL (≈ 1430 µM)	512 µg/mL (≈ 1430 µM)
CCCCCCn1c(CS(=O)(=O)c2ccc(N)cc2)nc2ccccc21	128 µg/mL (≈ 345 µM)	512 µg/mL (≈ 1380 µM)	512 µg/mL (≈ 1380 µM)	512 µg/mL (≈ 1380 µM)	512 µg/mL (≈ 1380 µM)	512 µg/mL (≈ 1380 µM)	512 µg/mL (≈ 1380 µM)	512 µg/mL (≈ 1380 µM)	512 µg/mL (≈ 1380 µM)	128 µg/mL (≈ 345 µM)	512 µg/mL (≈ 1380 µM)	512 µg/mL (≈ 1380 µM)	256 µg/mL (≈ 689 µM)
CCCCCCCCCCn1c(CS(=O)(=O)c2ccc(NC(C)=O)cc2)nc2ccccc21	512 µg/mL (≈ 1090 µM)	512 µg/mL (≈ 1090 µM)	512 µg/mL (≈ 1090 µM)	512 µg/mL (≈ 1090 µM)	512 µg/mL (≈ 1090 µM)	512 µg/mL (≈ 1090 µM)	512 µg/mL (≈ 1090 µM)	16 µg/mL (≈ 34.1 µM)	512 µg/mL (≈ 1090 µM)	512 µg/mL (≈ 1090 µM)	512 µg/mL (≈ 1090 µM)	512 µg/mL (≈ 1090 µM)	512 µg/mL (≈ 1090 µM)
OC(Cn1cncn1)(Cn1cncn1)c1ccc(F)cc1F [FLUCONAZOLE]		1 µg/mL (≈ 3.27 µM)				4 µg/mL (≈ 13.1 µM)		8 µg/mL (≈ 26.1 µM)	16 µg/mL (≈ 52.2 µM)		256 µg/mL (≈ 836 µM)		
CCn1cc(C(=O)O)c(=O)c2cc(F)c(N3CCNCC3)cc21 [NORFLOXACIN]	8 µg/mL (≈ 25.1 µM)		1 µg/mL (≈ 3.13 µM)	1 µg/mL (≈ 3.13 µM)	1 µg/mL (≈ 3.13 µM)		1 µg/mL (≈ 3.13 µM)			1 µg/mL (≈ 3.13 µM)		2 µg/mL (≈ 6.26 µM)	4 µg/mL (≈ 12.5 µM)
